# Experimental data taken from ChEMBL document CHEMBL1121524, “Studies of hypolipidemic agents. 1. Synthesis and hypolipidemic activities of alkoxycinnamic acid derivatives” (1980).
# Columns and labels:
# Rattus norvegicus [1] = organism: Rattus norvegicus; test: Tested for the hypolipidemic activity, expressed as percent decrease in Triglyceride in rat, at dosage of 10 mg for 7 days by Ryan and Rasho method; assay type: functional
# How it was run: (§1)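 Male Sprague-Dawley rats, 4 weeks old, kept on CE-2 chow for at least 1 week, then grouped (generally five per group). Compound was mixed into CE-2 powder and fed ad libitum for the stated period; controls received plain CE-2 powder. Diet level is given as mg/100 g (mg%), about equal to mg/kg/day. Total serum triglyceride was measured by the Ryan and Rasho method and reported as percent depression versus control group mean. Significance was p < 0.05.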
# Rattus norvegicus [2] = organism: Rattus norvegicus; test: Tested for the hypolipidemic activity, expressed as percent decrease in serum cholesterol in rat, at dosage of 10 mg for 7 days by Zak et al method; assay type: functional
# How it was run: as §1, with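 “cholesterol” for “triglyceride”, “Zak et al.” for “Ryan and Rasho”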
# Rattus norvegicus [3] = test: In vivo hypolipidemic activity, expressed as percent decrease in serum cholesterol in rat, at dosage of 20 mg for 7 days.; assay type: functional
# How it was run: as §1, with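 “cholesterol” for “triglyceride”, “Zak et al.” for “Ryan and Rasho”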
# Rattus norvegicus [4] = organism: Rattus norvegicus; test: Tested for the hypolipidemic activity, expressed as percent decrease in Triglyceride in rat, at dosage of 100 mg for 3 days by Ryan and Rasho method; assay type: functional; how it was run: as §1
# Rattus norvegicus [5] = organism: Rattus norvegicus; test: Tested for the hypolipidemic activity, expressed as percent decrease in serum cholesterol in rat, at dosage of 100 mg for 3 days by Zak et al method; assay type: functional
# How it was run: as §1, with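 “cholesterol” for “triglyceride”, “Zak et al.” for “Ryan and Rasho”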
# Rattus norvegicus [6] = organism: Rattus norvegicus; test: Hypolipidemic activity expressed as percentage decrease in triglyceride in rat, at dosage of 50 mg for 7 days; assay type: functional; how it was run: as §1
# Rattus norvegicus [7] = organism: Rattus norvegicus; test: Hypolipidemic activity, expressed as percent decrease in serum cholesterol in rat, at dosage of 100 mg for 7 days by Zak et al method; assay type: functional
# How it was run: as §1, with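 “cholesterol” for “triglyceride”, “Zak et al.” for “Ryan and Rasho”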
# Rattus norvegicus [8] = organism: Rattus norvegicus; test: Tested for the hypolipidemic activity, expressed as percent decrease in serum cholesterol in rat, at dosage of 50 mg for 7 days; assay type: functional
# How it was run: as §1, with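 “cholesterol” for “triglyceride”, “Zak et al.” for “Ryan and Rasho”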
# Rattus norvegicus [9] = test: In vivo hypolipidemic activity, expressed as percent decrease in serum triglyceride in rat, at dosage of 20 mg for 7 days.
# Rattus norvegicus [10] = test: In vivo hypolipidemic activity, expressed as percent decrease in Triglyceride in rat, at dosage of 100 mg for 7 days.; assay type: functional; how it was run: as §1
# Rattus norvegicus [11] = organism: Rattus norvegicus; test: Tested for the hypolipidemic activity, expressed as percent decrease in Triglyceride in rat, at dosage of 100 mg for 6 days by Ryan and Rasho method; assay type: functional; how it was run: as §1
# Rattus norvegicus [12] = organism: Rattus norvegicus; test: Tested for the hypolipidemic activity, expressed as percent decrease in serum cholesterol in rat, at dosage of 100 mg for 6 days by Zak et al method; assay type: functional
# How it was run: as §1, with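 “cholesterol” for “triglyceride”, “Zak et al.” for “Ryan and Rasho”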
# Rattus norvegicus [13] = organism: Rattus norvegicus; test: tested for the hypolipidemic activity, expressed as percent decrease in Triglyceride in rat, at dosage of 50 mg for 3 days by Ryan and Rasho method; assay type: functional; how it was run: as §1
# Rattus norvegicus [14] = organism: Rattus norvegicus; test: tested for the hypolipidemic activity, expressed as percent decrease in serum cholesterol in rat, at dosage of 10 mg for 7 days by Zak et al method; assay type: functional
# How it was run: as §1, with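 “cholesterol” for “triglyceride”, “Zak et al.” for “Ryan and Rasho”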
# Rattus norvegicus [15] = organism: Rattus norvegicus; test: tested for the hypolipidemic activity, expressed as percent decrease in serum cholesterol in rat, at dosage of 50 mg for 3 days by Zak et al method; assay type: functional
# How it was run: as §1, with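 “cholesterol” for “triglyceride”, “Zak et al.” for “Ryan and Rasho”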
# Rattus norvegicus [16] = organism: Rattus norvegicus; test: tested for the hypolipidemic activity, expressed as percent decrease in Triglyceride in rat, at dosage of 10 mg for 7 days by Ryan and Rasho method; assay type: functional; how it was run: as §1
# Rattus norvegicus [17] = test: tested for the hypolipidemic activity, expressed as percent decrease in Triglyceride in rat, at dosage of 20 mg/kg 0 mg for 7 days by Ryan and Rasho method
# Rattus norvegicus [18] = organism: Rattus norvegicus; test: Tested for the hypolipidemic activity, expressed as percent decrease in serum cholesterol in rat, at dosage of 100 mg for 5 days by Zak et al method; assay type: functional
# How it was run: as §1, with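 “cholesterol” for “triglyceride”, “Zak et al.” for “Ryan and Rasho”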
# Rattus norvegicus [19] = organism: Rattus norvegicus; test: Tested for the hypolipidemic activity, expressed as percent decrease in Triglyceride in rat, at dosage of 100 mg for 5 days by Ryan and Rasho method; assay type: functional; how it was run: as §1
# Rattus norvegicus [20] = organism: Rattus norvegicus; test: Tested for the hypolipidemic activity, expressed as percent decrease in Triglyceride in rat, at dosage of mg for 7 days by Ryan and Rasho method; assay type: functional; how it was run: as §1
# Rattus norvegicus [21] = organism: Rattus norvegicus; test: Tested for the hypolipidemic activity, expressed as percent decrease in serum cholesterol in rat, at dosage of 30 mg for 7 days by Zak et al method; assay type: functional
# How it was run: as §1, with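 “cholesterol” for “triglyceride”, “Zak et al.” for “Ryan and Rasho”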
# Rattus norvegicus [22] = organism: Rattus norvegicus; test: Tested for the hypolipidemic activity, expressed as percent decrease in Triglyceride in rat, at dosage of 30 mg for 7 days by Ryan and Rasho method; assay type: functional; how it was run: as §1
compound,measurement,setting,value
CCCCCCCCCCCCCCCCOc1ccc(/C=C/C(=O)O)cc1,Decrease,Rattus norvegicus [1],2%
same,Decrease,Rattus norvegicus [2],7%
same,Decrease,Rattus norvegicus [3],2%
CCCCCCCCCCCCCCCCOc1ccc(/C=C(\C)C(=O)OCCO)cc1,Decrease,Rattus norvegicus [4],59%
same,Decrease,Rattus norvegicus [5],13%
CCCCCCCCCCCCCCCCOc1ccc(/C=C/C(=O)OCCCO)cc1,Decrease,Rattus norvegicus [4],16%
same,Decrease,Rattus norvegicus [5],16%
CCCCCCCCCCCCCCOc1ccc(/C=C(\C)C(=O)OCC(O)CO)cc1 (stereo in doubt; 97),Decrease,Rattus norvegicus [6],43%
same,Decrease,Rattus norvegicus [7],45%
same,Decrease,Rattus norvegicus [8],25%
same,Decrease,Rattus norvegicus [9],33%
same,Decrease,Rattus norvegicus [10],52%
same,Decrease,Rattus norvegicus [3],14%
O=C(/C=C/c1ccccc1)OCC(O)CO (stereo not given),Decrease,Rattus norvegicus [11],16%
same,Decrease,Rattus norvegicus [12],6%
C=C(C)C(=O)OCCOC(=O)/C(C)=C/c1ccc(OCCCCCCCCCCCCCCCC)cc1,Decrease,Rattus norvegicus [7],35%
same,Decrease,Rattus norvegicus [9],12%
same,Decrease,Rattus norvegicus [13],27%
same,Decrease,Rattus norvegicus [14],3%
same,Decrease,Rattus norvegicus [15],25%
same,Decrease,Rattus norvegicus [16],10%
same,Decrease,Rattus norvegicus [10],62%
same,Decrease,Rattus norvegicus [3],13%
CCCCCCCCCCCCCCCCOc1ccc(/C=C/C(=O)OCC(O)CO)cc1 (stereo not given),Decrease,Rattus norvegicus [6],17%
same,Decrease,Rattus norvegicus [7],26%
same,Decrease,Rattus norvegicus [8],19%
same,Decrease,Rattus norvegicus [9],8%
same,Decrease,Rattus norvegicus [14],-4%
same,Decrease,Rattus norvegicus [16],11%
same,Decrease,Rattus norvegicus [10],62%
same,Decrease,Rattus norvegicus [3],9%
CCCCCCCCCCCCCCOc1ccc(/C=C(\C)C(=O)OCCC(=O)OC)cc1,Decrease,Rattus norvegicus [6],37%
same,Decrease,Rattus norvegicus [8],30%
same,Decrease,Rattus norvegicus [9],7%
same,Decrease,Rattus norvegicus [3],-1%
CCCCCCCCCCCCCCCCOc1ccc(/C=C(\C)C(=O)OCCS(=O)(=O)[O-])cc1.[Na+],Decrease,Rattus norvegicus [4],36%
same,Decrease,Rattus norvegicus [5],8%
CCCCCCCCOc1ccc(/C=C/C(=O)OCC(O)CO)cc1 (stereo not given),Decrease,Rattus norvegicus [11],15%
same,Decrease,Rattus norvegicus [12],7%
CCCCCCCCCCCCCCCCOc1ccc(/C=C/C(=O)OCCCl)cc1,Decrease,Rattus norvegicus [6],43%
same,Decrease,Rattus norvegicus [8],-4%
same,Decrease,Rattus norvegicus [17],17%
same,Decrease,Rattus norvegicus [3],17%
C=C(C)C(=O)OCCOC(=O)/C=C/c1ccc(OCCCCCCC/C=C/CCCCCCCCC)cc1,Decrease,Rattus norvegicus [18],-13%
same,Decrease,Rattus norvegicus [19],21%
CCCCCCCCCCCCCCCCOc1ccc(/C=C(\C)C(=O)OCCCO)cc1,Decrease,Rattus norvegicus [4],43%
same,Decrease,Rattus norvegicus [5],6%
C=C(C)C(=O)OCCOC(=O)/C=C/c1ccc(OCCCCCCCCCCCCCCCC)cc1,Decrease,Rattus norvegicus [6],42%
same,Decrease,Rattus norvegicus [7],27%
same,Decrease,Rattus norvegicus [8],13%
same,Decrease,Rattus norvegicus [9],38%
same,Decrease,Rattus norvegicus [14],5%
same,Decrease,Rattus norvegicus [16],15%
same,Decrease,Rattus norvegicus [10],65%
same,Decrease,Rattus norvegicus [3],16%
CCCCCCCCCCCCOc1ccc(/C=C(\C)C(=O)OCC(COC(=O)/C(C)=C/c2ccc(OCCCCCCCCCCCC)cc2)OC(=O)/C(C)=C/c2ccc(OCCCCCCCCCCCC)cc2)cc1 (stereo not given),Decrease,Rattus norvegicus [8],2%
same,Decrease,Rattus norvegicus [20],28%
O=C(/C=C/c1ccc(Oc2ccccc2)cc1)OCC(O)CO (stereo not given),Decrease,Rattus norvegicus [6],29%
same,Decrease,Rattus norvegicus [8],11%
same,Decrease,Rattus norvegicus [9],26%
same,Decrease,Rattus norvegicus [3],15%
CCCCCCCCCCCCCCCCOc1ccc(/C=C/C(=O)OCCCCl)cc1,Decrease,Rattus norvegicus [6],48%
same,Decrease,Rattus norvegicus [7],22%
same,Decrease,Rattus norvegicus [8],5%
same,Decrease,Rattus norvegicus [9],38%
same,Decrease,Rattus norvegicus [10],44%
same,Decrease,Rattus norvegicus [3],1%
CCCCCCCCCCCCCCOc1ccc(/C=C(\C)C(=O)OCC)cc1,Decrease,Rattus norvegicus [6],34%
same,Decrease,Rattus norvegicus [8],7%
same,Decrease,Rattus norvegicus [9],37%
same,Decrease,Rattus norvegicus [3],6%
C=CCOc1ccc(/C=C/C(=O)OCC(O)CO)cc1 (stereo not given),Decrease,Rattus norvegicus [4],-14%
same,Decrease,Rattus norvegicus [5],12%
C=CCOc1ccc(/C=C/C(=O)O)cc1,Decrease,Rattus norvegicus [21],0%
same,Decrease,Rattus norvegicus [22],-16%
